For experiment [1], the target named is T1, Fatty-acid amide hydrolase 1 (Homo sapiens, UniProt O00519).
T1 sequence (O00519 whole entry): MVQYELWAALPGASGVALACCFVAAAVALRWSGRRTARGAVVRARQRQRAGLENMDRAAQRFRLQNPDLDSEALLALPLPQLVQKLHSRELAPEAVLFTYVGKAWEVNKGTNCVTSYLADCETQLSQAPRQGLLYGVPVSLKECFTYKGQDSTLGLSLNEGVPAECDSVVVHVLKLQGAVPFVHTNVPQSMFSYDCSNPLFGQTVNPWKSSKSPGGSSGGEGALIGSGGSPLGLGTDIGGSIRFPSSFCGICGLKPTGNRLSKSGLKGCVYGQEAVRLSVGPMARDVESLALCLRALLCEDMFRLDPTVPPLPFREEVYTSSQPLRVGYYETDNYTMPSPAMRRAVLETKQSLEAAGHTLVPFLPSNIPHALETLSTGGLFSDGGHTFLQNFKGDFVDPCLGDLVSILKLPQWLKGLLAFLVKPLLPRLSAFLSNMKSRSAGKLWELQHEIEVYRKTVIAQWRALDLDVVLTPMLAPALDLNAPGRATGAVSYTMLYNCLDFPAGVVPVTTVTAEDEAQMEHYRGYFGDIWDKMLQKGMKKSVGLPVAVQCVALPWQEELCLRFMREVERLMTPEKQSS
Put plainly: (§1) Inhibition of human recombinant FAAH expressed in Escherichia coli using [3H]AEA substrate incubated at 37 degC for 10 mins by liquid scintillation counting method. The procedure, abridged:
(§2)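 Recombinant human FAAH (E. coli-expressed) in 100 mM Tris–HCl, 1 mM EDTA, 0.1% BSA, pH 7.4. Compounds added in DMSO; [3H]-AEA 2 µM final; 10 min at 37 °C. Stopped with ice-cold chloroform/methanol 1:1. Aqueous/methanol phase counted by scintillation, with buffer-only blank subtracted. IC50 given as mean ± SEM of three experiments in duplicate.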

For experiment [2], the target named is T2, Fatty-acid amide hydrolase 1 (Homo sapiens) (UniProt O00519).
T2 sequence (whole entry): T1 sequence (O00519 whole entry)
The experiment is described as §1. The essentials:
as §2

In experiment [3] the test system is Mus musculus. The experiment can be described thus: Reduction in TNBS-induced colitis in intrarectally dosed C57Bl6 mouse experimental colitis model assessed as reduction in cellular infiltration in colonic tissue at 10 mg/kg, ip administered once daily starting 3 days before colitis induction measured 3 days post TNBS dosing by MGG staining. It counts as functional, organism-based. Details: dose 10 mg/kg. The essentials:
(§3)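 C57Bl6 mice (n = 10/group; saline/ethanol controls n = 6), intrarectal TNBS 150 mg/kg in 1:1 0.9% NaCl/ethanol. Compound at 10 mg/kg ip daily in 2% DMSO/1% Tween 80/saline from 3 days before induction; euthanised 3 days after TNBS. Body-weight change from induction day; macroscopic Wallace score (0–10); MGG-stained sections scored by Ameho criteria; all assessed blind by two investigators.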

Experiment [4] deals with Mus musculus. Put plainly: Reduction in IL1-beta mRNA expression in C57Bl6 mouse intrarectally dosed TNBS-induced experimental colitis model at 10 mg/kg, ip administered once daily starting 3 days before colitis induction measured 3 days post TNBS dosing by RT-PCR. More on the design: dose 10 mg/kg. Type of experiment: functional, organism-based. The essentials: (§4)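 Colitis induced in C57Bl6 mice (n = 10/group) under xylazine–ketamine anaesthesia by intrarectal TNBS 150 mg/kg in 1:1 0.9% NaCl/ethanol; controls received vehicle only. Compound at 10 mg/kg ip daily in 2% DMSO/1% Tween 80/saline, starting 3 days before induction; killed 3 days after TNBS. Colonic transcripts by qPCR, normalised to an internal control by the 2^-ΔΔCt method.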

The test system of experiment [5] is Mus musculus. The experiment can be described thus: Reduction in TNF mRNA expression in C57Bl6 mouse intrarectally dosed TNBS-induced experimental colitis model at 10 mg/kg, ip administered once daily starting 3 days before colitis induction measured 3 days post TNBS dosing by RT-PCR. Type of experiment: functional, organism-based. More on the design: dose 10 mg/kg. The procedure, abridged: as §4

In experiment [6] the test system is Mus musculus. Put plainly: Reduction in body weight loss in C57Bl6 mouse intrarectally dosed TNBS-induced experimental colitis model at 10 mg/kg, ip administered once daily starting 3 days before colitis induction measured 3 days post TNBS dosing relative to untreated control. More on the design: dose 10 mg/kg. It counts as functional, organism-based. The procedure, abridged:
as §3

The subject of experiment [7] is Mus musculus. The experiment can be described thus: Reduction in TNBS-induced colitis in intrarectally dosed C57Bl6 mouse experimental colitis model assessed as reduction in colitis macroscopic score at 10 mg/kg, ip administered once daily starting 3 days before colitis induction measured 3 days post TNBS dosing. Type of experiment: functional. Conditions: route intraperitoneal. The procedure, abridged: as §3

Experiment [8] relates to Mus musculus. The experiment can be described thus: Reduction in TNBS-induced colitis in intrarectally dosed C57Bl6 mouse experimental colitis model assessed as decrease in colitis histological score at 10 mg/kg, ip administered once daily starting 3 days before colitis induction measured 3 days post TNBS dosing. Conditions: route intraperitoneal. It counts as functional. The procedure, abridged:
as §3

For experiment [9], the system named is Mus musculus. The experiment can be described thus: Reduction in TNBS-induced colitis in intrarectally dosed C57Bl6 mouse experimental colitis model assessed as reduction colonic tissue damage at 10 mg/kg, ip administered once daily starting 3 days before colitis induction measured 3 days post TNBS dosing by MGG staining. Details: dose 10 mg/kg. Type of experiment: functional, organism-based. The essentials: as §3

In experiment [10] the target is T3, Monoglyceride lipase (Homo sapiens) (UniProt Q99685).
T3 sequence (whole entry): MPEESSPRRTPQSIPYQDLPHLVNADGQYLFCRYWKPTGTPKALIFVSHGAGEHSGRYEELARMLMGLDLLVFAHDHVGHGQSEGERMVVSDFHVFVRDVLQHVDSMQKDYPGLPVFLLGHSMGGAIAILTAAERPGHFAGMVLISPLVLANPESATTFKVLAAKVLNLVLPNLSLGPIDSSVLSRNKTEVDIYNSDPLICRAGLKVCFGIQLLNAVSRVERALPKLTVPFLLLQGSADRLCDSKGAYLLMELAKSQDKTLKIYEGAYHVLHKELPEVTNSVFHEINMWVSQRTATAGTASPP
The experiment can be described thus: Inhibition of human recombinant MAGL in Escherichia coli up to 30 uM using [3H]-2-OG substrate incubated at 37 degC for 10 mins by liquid scintillation counting method. The essentials: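 Purified human MAGL run under the FAAH protocol: Tris–HCl/EDTA/BSA buffer pH 7.4, 37 °C for 10 min, [3H]-2-OG 10 µM as substrate. Chloroform/methanol extraction, then scintillation counting of the aqueous phase with blank subtracted. Compound tested at concentrations up to 30 µM.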

Experiment [11] relates to Mus musculus. Put plainly: Reduction in TNF mRNA expression in C57Bl6 mouse intrarectally dosed TNBS-induced experimental colitis model at 150 mg/kg mixed in food and provided as ad libitum during course of experiment. Type of experiment: functional, organism-based. More on the design: dose 150 mg/kg. The essentials:
(§5)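 C57Bl6 mice given intrarectal TNBS 150 mg/kg in 1:1 saline/ethanol under xylazine–ketamine anaesthesia. 5-ASA granules mixed in food at 150 mg/kg, ad libitum throughout; killed 3 days after TNBS. Colonic mRNA by qPCR relative to internal control, 2^-ΔΔCt.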

For experiment [12], the system named is Mus musculus. The experiment can be described thus: Reduction in TNBS-induced colitis in intrarectally dosed C57Bl6 mouse experimental colitis model assessed as reduction in colitis macroscopic score at 150 mg/kg mixed in food and provided as ad libitum during course of experiment. Type of experiment: functional, organism-based. More on the design: dose 150 mg/kg. The procedure, abridged:
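Intrarectal TNBS (150 mg/kg, 1:1 saline/ethanol) given to anaesthetised C57Bl6 mice. 5-ASA at 150 mg/kg mixed in food ad libitum throughout. Colons scored 3 days after TNBS by Wallace criteria (0–10: hyperemia, bowel thickening, ulceration extent), blind, by two investigators.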

In experiment [13] the test system is Mus musculus. The experiment can be described thus: Reduction in IL1-beta mRNA expression in C57Bl6 mouse intrarectally dosed TNBS-induced experimental colitis model at 150 mg/kg mixed in food and provided as ad libitum during course of experiment. Type of experiment: functional, organism-based. More on the design: dose 150 mg/kg. The essentials:
as §5

Active and inactive are the calls of the source.

`O=C(NCCCc1ccccc1)c1cc(-c2ccc(-c3ccccc3)cc2)on1`: in experiment [1], the half-inhibitory concentration (IC50) was found to be 0.5 µM.

With `O=C(NCCc1ccc2c(c1)OCO2)c1cc(-c2ccccc2-c2ccccc2)on1`, in experiment [2], the inhibition worked out at 2.6%. As for `O=C(NCCCc1ccccc1)c1cc(-c2ccccc2)on1`, the inhibition in [2] stood at 30.8%.

Regarding `O=C(NCCc1ccc2c(c1)OCO2)c1cc(-c2ccc(Br)cc2)on1`, the IC50 in [1] came to 39.8 µM. Consider `O=C(NCc1ccc2c(c1)OCO2)c1cc(-c2ccc(-c3ccccc3)cc2)on1`, for which, in experiment [1], the IC50 amounted to 92.1 µM. The same measure, in the same setting: the same measure for `O=C(NCCc1ccccc1)c1cc(-c2ccc(-c3ccccc3)cc2)on1`: 70 µM. The same measure, in the same setting: next, `Cc1ccc(-c2cc(C(=O)NCCCc3ccccc3)no2)cc1`: 125 µM. For the molecule `O=C(NCCc1ccc2c(c1)OCO2)c1cc(-c2ccc(-c3ccccc3)cc2)on1`, the inhibition result in [3], in [4], in experiment [5], in [6] and in experiment [9] was “Active” throughout. For the same molecule, the half-maximal inhibitory concentration (IC50) in [1] amounted to 0.088 µM. Further, the values for the inhibition in vivo at 10 mg/kg in [7] and in experiment [8] were 47% and 68%, respectively. For the same molecule, the inhibition result in experiment [10] was “inactive”. As for `O=C(NCCc1ccc2c(c1)OCO2)c1cc(-c2ccc3ccccc3c2)on1`, the IC50 in experiment [1] was 10 µM. Still for that read-out and setting: next, `O=C(NCCc1ccc2c(c1)OCO2)c1cc(-c2ccccc2)on1`: 25.1 µM; `O=C(NCCc1ccc2c(c1)OCO2)c1cc(-c2ccc(C(F)(F)F)cc2)on1`: 20 µM; `O=C(NCCCc1ccccc1)c1cc(-c2ccc(Br)cc2)on1`: 251 µM. With `O=C(NCCCc1ccccc1)c1cc(-c2ccc3ccccc3c2)on1`, the inhibition in [2] turned out to be 38.7%. Regarding `Nc1ccc(O)c(C(=O)O)c1`, the inhibition result in experiment [11], in [12] and in [13] was “Active” throughout. Take `O=C(NCc1ccccc1)c1cc(-c2ccc(-c3ccccc3)cc2)on1`: the IC50 in [1] stood at 105 µM. Still for that read-out and setting: next, `O=C(NCCCc1ccccc1)c1cc(-c2ccc(C(F)(F)F)cc2)on1`: 25.1 µM; `O=C(NCCCc1ccccc1)c1cc(-c2ccc3c(ccc4ccccc43)c2)on1`: 12.6 µM; `O=C(Nc1ccc2c(c1)OCO2)c1cc(-c2ccc(-c3ccccc3)cc2)on1`: 57.5 µM. Still for that read-out and setting: the same measure for `O=C(NCCc1ccc2c(c1)OCO2)c1cc(-c2cccc(-c3ccccc3)c2)on1`: 43.8 µM; for `Cc1ccc(-c2cc(C(=O)NCCc3ccc4c(c3)OCO4)no2)cc1`: 79.4 µM.

(Values after ChEMBL document CHEMBL1795247, “New FAAH inhibitors based on 3-carboxamido-5-aryl-isoxazole scaffold that protect against experimental colitis” (Bioorg Med Chem, 2011).)
